Paper PMC4610013 (Science Advances, 2015)

How the values were obtained:
blood-brain barrier = assay: Contrast-enhanced MRI of BBB integrity; format: in vivo, mouse; conditions: wild-type mice, tail-vein injection, 7-T T1-weighted MRI over 20 min, n = 4
Method in brief: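 Mice received targeting or nontargeting siRNA (20 μg complexed with in vivo-jetPEI in 10% glucose, 15 min at room temperature). On a 7-T small-animal MRI, scans ran before and after tail-vein 100 μl of 1:3-diluted Gd-DTPA (0.5 M stock), monitored 20 min. Settings: TR/TE 500/2.7 ms, 30° flip angle, 8 repetitions. Hippocampal bolus-chase clearance was analysed blind to treatment.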

claudin-5 and occludin = assay: Tight junction protein levels after Aβ treatment; format: cell-based, mouse; conditions: brain endothelial cells, increasing doses, 12 hours after treatment, Western blot
Method in brief: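 Bend.3 mouse brain endothelial cells were grown in DMEM with 20% FCS and 2 mM sodium pyruvate at 37°C, 5% CO2. They were exposed 12 h to increasing concentrations of Aβ(1–40) peptide forms, with unmodified monomer at 0.1 to 1 μM. Cells were lysed in tris/2% SDS/10 mM DTT buffer and spun 12,000 rpm for 20 min at 4°C. Tight junction proteins were measured by Western blot densitometry, n = 3 […] per concentration.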

[1] = cited from earlier work

Compound | extravasation of MRI contrast agent after claudin-5 and occludin cosuppression (blood-brain barrier) | levels of claudin-5 and occludin protein (claudin-5 and occludin) | propensity for aggregation [1]
O=C([O-])CN(CCN(CC(=O)[O-])CC(=O)O)CCN(CC(=O)[O-])CC(=O)O.[Gd+3] [Gd-DTPA, gadolinium–diethylenetriamine pentaacetic acid] | increased extravasation |  | 
Aβ(1–40): unmodified Aβ(1–40) monomer isolated by size exclusion chromatography |  | dose-dependent decrease | 
Aβ(1–40)DiY: dityrosine cross-linked dimer prepared by oxidative cross-linking of Aβ(1–40) |  | down-regulated | 
Aβ(1–40)F19P |  | down-regulated | little or no propensity for aggregation
